According to ChEMBL document CHEMBL1127562, “N-substituted spirosuccinimide, spiropyridazine, spiroazetidine, and acetic acid aldose reductase inhibitors derived from isoquinoline-1,3-diones. 2” (J Med Chem, 1994):
Activity calls are given as the source filed them. The calls are words filed in the database; no cut-off is given here.

Assays:
[1] = molecular target: Aldo-keto reductase family 1 member B1 (Bos taurus) (UniProt P16116); assay: Inhibition of aldose reductase activity in partially purified bovine lens preparation at 10e-5 M
Method in brief: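 Partially purified bovine lens aldose reductase. Reduction of DL-glyceraldehyde substrate followed spectrophotometrically. Activity expressed as average inhibition at the tested concentrations, 1×10^-5, 1×10^-6, 1×10^-7 and 4×10^-6 M as printed; IC50 in M where given.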

[2] = tested on: Rattus norvegicus; assay: Tested for in vivo inhibition of galactitol accumulation in the sciatic nerve of galactose-fed rats at the dose of 24.9 (mg/kg/day); type: functional
Method in brief: (§1)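 Rats were given a 20% galactose diet for 4 days, with the test compound administered in the diet. Sciatic nerve galactitol accumulation was measured, and activity is given as % inhibition at the stated daily dose (mg/kg/day). Values are mean ± SEM, n = 6 animals; p < 0.01 unless indicated. NS means no significant inhibition of polyol accumulation.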

[3] = tested on: Rattus norvegicus; assay: Tested for in vivo inhibition of galactitol accumulation in the sciatic nerve of galactose-fed rats at the dose of 47.7 (mg/kg/day); NS=Not significant; type: functional, organism-based; method in brief: as §1
[4] = tested on: Rattus norvegicus; assay: Tested for in vivo inhibition of galactitol accumulation in the lens of galactose-fed rats at the dose of 47.7 (mg/kg/day); NS=Not significant; type: functional, organism-based; conditions: Lens of camera-type eye
[5] = molecular target: Aldo-keto reductase family 1 member B1 (Bos taurus) (UniProt P16116); assay: Inhibition of aldose reductase activity in partially purified bovine lens preparation at 4*10 e-8 M
[6] = tested on: Rattus norvegicus; assay: Tested for in vivo inhibition of galactitol accumulation in the lens of galactose-fed rats at the dose of 24.9 (mg/kg/day); NS=Not significant; type: functional, organism-based; conditions: Lens of camera-type eye
[7] = tested on: Rattus norvegicus; assay: Tested for in vivo inhibition of galactitol accumulation in the sciatic nerve of galactose-fed rats at the dose of 24.9 (mg/kg/day); NS=Not significant; type: functional, organism-based; method in brief: as §1
[8] = tested on: Rattus norvegicus; assay: Tested for in vivo inhibition of galactitol accumulation in the sciatic nerve of galactose-fed rats at the dose of 25 (mg/kg/day); NS=Not significant; type: functional, organism-based; method in brief: as §1
[9] = tested on: Rattus norvegicus; assay: Tested for in vivo inhibition of galactitol accumulation in the lens of galactose-fed rats at the dose of 25 (mg/kg/day); NS=Not significant; type: functional, organism-based; conditions: Lens of camera-type eye
[10] = tested on: Rattus norvegicus; assay: Tested for in vivo inhibition of galactitol accumulation in the lens of galactose-fed rats at the dose of 50 (mg/kg/day); type: functional, Lens of camera-type eye
[11] = tested on: Rattus norvegicus; assay: Tested for in vivo inhibition of galactitol accumulation in the sciatic nerve of galactose-fed rats at the dose of 50 (mg/kg/day); type: functional
Method in brief: (§2)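 Rats fed a 20% galactose diet for 4 days, with test compound given in the diet at the stated daily dose (mg/kg/day). Read-out is inhibition of galactitol (polyol) accumulation in sciatic nerve. Values are % inhibition, mean ± SEM of six animals; p < 0.01 unless marked (some p < 0.05). NS = no significant inhibition of polyol accumulation. Tolrestat was the reference standard.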

[12] = tested on: Rattus norvegicus; assay: Tested for in vivo inhibition of galactitol accumulation in the lens of galactose-fed rats at the dose of 25.1 (mg/kg/day); NS=Not significant; type: functional, organism-based; conditions: Lens of camera-type eye
[13] = tested on: Rattus norvegicus; assay: Tested for in vivo inhibition of galactitol accumulation in the sciatic nerve of galactose-fed rats at the dose of 25.1 (mg/kg/day); NS=Not significant; type: functional, organism-based; method in brief: as §1
[14] = tested on: Rattus norvegicus; assay: Tested for in vivo inhibition of galactitol accumulation in the sciatic nerve of galactose-fed rats at the dose of 1.0 (mg/kg/day); NS=Not significant
[15] = tested on: Rattus norvegicus; assay: Tested for in vivo inhibition of galactitol accumulation in the lens of galactose-fed rats at the dose of 26.1 (mg/kg/day); NS=Not significant; type: functional, organism-based; conditions: Lens of camera-type eye
[16] = tested on: Rattus norvegicus; assay: Tested for in vivo inhibition of galactitol accumulation in the sciatic nerve of galactose-fed rats at the dose of 26.1 (mg/kg/day); NS=Not significant; type: functional, organism-based; method in brief: as §1
[17] = tested on: Rattus norvegicus; assay: Tested for in vivo inhibition of galactitol accumulation in the lens of galactose-fed rats at the dose of 25.2 (mg/kg/day); NS=Not significant; type: functional, organism-based; conditions: Lens of camera-type eye
[18] = tested on: Rattus norvegicus; assay: Tested for in vivo inhibition of galactitol accumulation in the sciatic nerve of galactose-fed rats at the dose of 25.2 (mg/kg/day); NS=Not significant; type: functional, organism-based; method in brief: as §1
[19] = tested on: Rattus norvegicus; assay: Tested for in vivo inhibition of galactitol accumulation in the sciatic nerve of galactose-fed rats at the dose of 55 (mg/kg/day); NS=Not significant; type: functional, organism-based; method in brief: as §2
[20] = tested on: Rattus norvegicus; assay: Tested for in vivo inhibition of galactitol accumulation in the sciatic nerve of galactose-fed rats at the dose of 98 (mg/kg/day); NS=Not significant; type: functional, organism-based; method in brief: as §2
[21] = tested on: Rattus norvegicus; assay: Tested for in vivo inhibition of galactitol accumulation in the lens of galactose-fed rats at the dose of 98 (mg/kg/day); NS=Not significant; type: functional, organism-based; conditions: Lens of camera-type eye
Method in brief: (§3)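 Galactosemic rats were fed 20% galactose for 4 days, with the compound mixed into the diet. […] galactitol accumulation was measured, and activity is given as % inhibition at the stated daily dose (mg/kg/day). Values are mean ± SEM of six animals; p < 0.01 unless indicated. NS means no significant inhibition of polyol accumulation.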

[22] = tested on: Rattus norvegicus; assay: Tested for in vivo inhibition of galactitol accumulation in the sciatic nerve of galactose-fed rats at the dose of 47.2 (mg/kg/day); NS=Not significant; type: functional, organism-based; method in brief: as §1
[23] = tested on: Rattus norvegicus; assay: Tested for in vivo inhibition of galactitol accumulation in the lens of galactose-fed rats at the dose of 47.2 (mg/kg/day); NS=Not significant; type: functional, organism-based; conditions: Lens of camera-type eye
[24] = tested on: Rattus norvegicus; assay: Tested for in vivo inhibition of galactitol accumulation in the sciatic nerve of galactose-fed rats at the dose of 87.3 (mg/kg/day); NS=Not significant; type: functional, organism-based; method in brief: as §2
[25] = tested on: Rattus norvegicus; assay: Tested for in vivo inhibition of galactitol accumulation in the lens of galactose-fed rats at the dose of 87.3 (mg/kg/day); NS=Not significant; type: functional, organism-based; conditions: Lens of camera-type eye; method in brief: as §3

Q: Which inhibition [1] does the source give for CN1C(=O)CC2(C1=O)C(=O)N(Cc1cccc(C(F)(F)F)c1)C(=O)c1ccccc12 (configuration not stated) here?
A: inactive

Q: And the Inhibition [2]?
A: 28%

Q: With COC(=O)NC(=O)CC1C(=O)N(C)C(=O)c2ccc([N+](=O)[O-])cc21 (configuration not stated) as the compound, how does the inhibition [1] read?
A: 67%

Q: What about the inhibition [3] of the same compound?
A: inactive

Q: And the inhibition [4]?
A: inactive

Q: How did the inhibition [5] turn out when O=C1Cc2c(n(Cc3ccc(Br)cc3F)c(=O)c3ccccc23)O1 was run?
A: 32%

Q: And the inhibition [6]?
A: inactive

Q: What about the inhibition [7] of the same compound?
A: inactive

Q: Which inhibition [1] does the source give for NC(=O)CC1C(=O)N(Cc2ccc(Br)cc2F)C(=O)c2cc(F)ccc21 (configuration not stated) here?
A: inactive

Q: What about the inhibition [8] of the same compound?
A: inactive

Q: What about the inhibition [9] of the same compound?
A: inactive

Q: For CC1(CC(=O)O)C(=O)N(Cc2ccc(Cl)c(Cl)c2)C(=O)c2ccccc21 (configuration not stated), which inhibition [1] is on record?
A: 45%

Q: How did the inhibition [1] turn out when NN1C(=O)CC2(C1=O)C(=O)N(Cc1nc3cc(C(F)(F)F)ccc3s1)C(=O)c1ccc(F)cc12 (configuration not stated) was run?
A: inactive

Q: And the Inhibition [10]?
A: 31%

Q: What about the Inhibition [11] of the same compound?
A: 97%

Q: For O=C(O)CC1C(=O)N(Cc2ccc(C(F)(F)F)cc2)C(=O)c2ccccc21 (configuration not stated), which inhibition [1] is on record?
A: 43%

Q: With COC(=O)NC(=O)CC1C(=O)N(C)C(=O)c2cc(Br)c(OC)cc21 (configuration not stated) as the compound, how does the inhibition [1] read?
A: 29%

Q: CCNC(=O)CC1C(=O)N(Cc2ccc(Br)cc2F)C(=O)c2ccc(F)cc21 (configuration not stated) was tested. Which inhibition [1] did it give?
A: 80%

Q: What about the inhibition [12] of the same compound?
A: inactive

Q: And the inhibition [13]?
A: inactive

Q: How did the inhibition [1] turn out when CCN1C(=O)CC2(C1=O)C(=O)N(Cc1ccc(Br)cc1F)C(=O)c1ccc(F)cc12 (configuration not stated) was run?
A: inactive

Q: With CCCN1C(=O)CC2(C1=O)C(=O)N(Cc1ccc(Br)cc1F)C(=O)c1ccc(F)cc12 (configuration not stated) as the compound, how does the inhibition [1] read?
A: inactive

Q: And the inhibition [14]?
A: inactive

Q: Which results are given for O=C(O)CC1C(=O)N(Cc2ccc(Br)cc2F)C(=O)c2cc(Cl)ccc21 (configuration not stated)?
A: inhibition [5]: 30%; inhibition [15]: inactive; inhibition [16]: inactive

Q: With CNC(=O)CC1C(=O)N(Cc2ccc(Br)cc2F)C(=O)c2ccccc21 (configuration not stated) as the compound, how does the inhibition [1] read?
A: 62%

Q: With O=C(O)CC1C(=O)N(Cc2ccc(Br)cc2F)C(=O)c2ccc(F)cc21 (configuration not stated) as the compound, how does the inhibition [5] read?
A: 80%

Q: And the inhibition [6]?
A: inactive

Q: And the Inhibition [2]?
A: 47%

Q: Which results are given for NC(=O)CC1C(=O)N(Cc2ccc(Br)cc2F)C(=O)c2ccc(F)cc21 (configuration not stated)?
A: inhibition [1]: 88%; inhibition [8]: inactive; inhibition [9]: inactive

Q: How did the inhibition [1] turn out when NC(=O)CC1C(=O)N(Cc2ccc(Br)cc2F)C(=O)c2ccccc21 (configuration not stated) was run?
A: inactive

Q: What about the inhibition [17] of the same compound?
A: inactive

Q: And the inhibition [18]?
A: inactive

Q: With CN1NC(=O)C2(CC1=O)C(=O)N(Cc1ccc(Br)cc1F)C(=O)c1ccccc12 (configuration not stated) as the compound, how does the inhibition [1] read?
A: inactive

Q: What about the inhibition [19] of the same compound?
A: inactive

Q: With O=C(O)CC1C(=O)N(Cc2ccc(Cl)c(Cl)c2)C(=O)c2ccccc21 (configuration not stated) as the compound, how does the inhibition [5] read?
A: 58%

Q: What about the inhibition [20] of the same compound?
A: inactive

Q: What about the inhibition [21] of the same compound?
A: inactive

Q: Which inhibition [1] does the source give for COC(=O)NC(=O)CC1C(=O)N(C)C(=O)c2ccc(OC)cc21 (configuration not stated) here?
A: 53%

Q: And the inhibition [22]?
A: inactive

Q: And the inhibition [23]?
A: inactive

Q: With CCN1C(=O)c2ccccc2C(CC(=O)NC(=O)OC)C1=O (configuration not stated) as the compound, how does the inhibition [1] read?
A: inactive

Q: What about the inhibition [24] of the same compound?
A: inactive

Q: And the inhibition [25]?
A: inactive
